We go through nine compounds from ChEMBL document CHEMBL1143667, “Synthesis and pharmacological evaluation of 6,7-indolo/thiazolo-morphinans--further SAR of levorphanol” (J Med Chem, 2007).

By Ki is commonly meant a dissociation constant, usually derived from enzyme kinetics or from competition with a known ligand. Read a high Ki as weaker binding. The term EC50 denotes the concentration that produces a half-maximal response. By Emax is commonly meant the maximal effect, on the per cent scale that the assay sets. Broadly, the IC50 is the concentration needed to halve the response being measured.

Experiment [1] has as its target T1, Delta-type opioid receptor (Homo sapiens, UniProt P41143). The experiment can be described thus: Displacement of [3H]naltrindole from human delta opioid receptor expressed in CHO membrane. The format is cell membranes. In short, it runs like this: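 CHO membranes (0.5 mg protein/sample) incubated at 25 °C with δ-specific radioligand and 12 compound concentrations in 1 mL 50 mM Tris-HCl, pH 7.5; nonspecific binding with 10 µM naloxone. Three experiments in triplicate.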
For orientation: Displacement assays read how much labelled ligand stays bound in the presence of the test substance.

The target in experiment [2] is T2, Kappa-type opioid receptor (Homo sapiens, UniProt P41145). The experiment can be described thus: Displacement of [3H]U-69593 from human kappa opioid receptor expressed in CHO membrane. The format is cell membranes. In a few lines: (§1)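 CHO membranes (0.5 mg protein/sample) incubated 60 min at 25 °C with [3H]DAMGO (µ) or [3H]U69,593 (κ) and 12 compound concentrations in 1 mL 50 mM Tris-HCl, pH 7.5. Nonspecific binding with 10 µM naloxone. Mean ± SEM of three experiments in triplicate.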

Experiment [3] addresses T2, Kappa-type opioid receptor. The experiment can be described thus: Agonist activity at human kappa opioid receptor expressed in CHO membrane assessed as stimulation of [35S]GTP-gamma-S binding. The format is functional, cell membranes. In short, it runs like this:
(§2)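 Membranes from CHO cells stably expressing human κ (15 µg protein/tube) or µ (7.5 µg/tube) receptor; 12 agonist concentrations, 60 min at 30 °C in Tris-HCl/MgCl2/NaCl/EGTA buffer pH 7.4 with 3 µM GDP and [35S]GTPγS (0.8 nM). Nonspecific binding with 10 µM unlabeled GTPγS; filtration, scintillation counting. Stimulation as % over basal; at least three experiments in triplicate.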
For orientation: GTPγS resists hydrolysis and so accumulates on activated G proteins.

Experiment [4] addresses T2, Kappa-type opioid receptor. Description: Antagonist activity at human kappa opioid receptor expressed in CHO membrane assessed as inhibition of U50488-induced [35S]GTP-gamma-S binding. The format is functional, cell membranes. In short, it runs like this: (§3)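 Antagonism measured in CHO membranes expressing κ receptor with 100 nM U50,488, or µ receptor with 200 nM DAMGO, plus test compound and 0.8 nM [35S]GTPγS, 3 µM GDP. Filtration and scintillation readout; IC50 and Imax from three experiments in triplicate.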

Experiment [5] deals with T1, Delta-type opioid receptor. Description: Agonist activity at human delta opioid receptor expressed in CHO membrane assessed as stimulation of [35S]GTP-gamma-S binding. The format is functional, cell membranes.
Experiment [6] addresses T1, Delta-type opioid receptor. Description: Antagonist activity at human delta opioid receptor expressed in CHO membrane assessed as inhibition of SNC80-induced [35S]GTPgammaS binding. The format is functional, cell membranes.
In experiment [7] the target is T3, Mu-type opioid receptor (Homo sapiens, UniProt P35372). The experiment can be described thus: Displacement of [3H]DAMGO from human mu opioid receptor expressed in CHO membrane. The format is cell membranes. In short, it runs like this:
as §1

Experiment [8] has as its target Opioid receptors; mu & kappa (Homo sapiens) (UniProt P41145+P35372). Description: Selectivity for human kappa opioid receptor over human mu opioid receptor. The format is protein assay.
The target in experiment [9] is Opioid receptors; delta & kappa (Homo sapiens) (UniProt P41145+P41143). Description: Selectivity for human kappa opioid receptor over human delta opioid receptor. The format is protein assay.
Experiment [10] deals with T3, Mu-type opioid receptor. The experiment can be described thus: Agonist activity at human mu opioid receptor expressed in CHO membrane assessed as stimulation of [35S]GTPgammaS binding. The format is functional, cell membranes. In short, it runs like this:
as §2

The target of experiment [11] is T3, Mu-type opioid receptor. Description: Antagonist activity at human mu opioid receptor expressed in CHO membrane assessed as inhibition of DAMGO-induced [35S]GTP-gamma-S binding. The format is functional, cell membranes. In a few lines:
as §3

Structures are written as SMILES. The source made the active and inactive calls. The rule behind the calls is not given here.

T1 sequence (P41143 whole entry): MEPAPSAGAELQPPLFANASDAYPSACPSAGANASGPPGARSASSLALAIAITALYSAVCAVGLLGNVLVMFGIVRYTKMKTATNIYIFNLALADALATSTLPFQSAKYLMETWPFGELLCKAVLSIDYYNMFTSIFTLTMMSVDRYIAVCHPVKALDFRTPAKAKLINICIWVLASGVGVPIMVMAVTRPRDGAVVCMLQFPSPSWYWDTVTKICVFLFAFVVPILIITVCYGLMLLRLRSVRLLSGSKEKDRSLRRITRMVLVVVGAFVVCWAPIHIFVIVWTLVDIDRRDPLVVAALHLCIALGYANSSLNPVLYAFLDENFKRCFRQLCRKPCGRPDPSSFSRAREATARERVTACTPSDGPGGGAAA
Chain of Opioid receptors; delta & kappa (Homo sapiens) (P41143 whole entry, looked up): as the sequence (P41143 whole entry) above
Chain of Opioid receptors; delta & kappa (Homo sapiens) (P41145 whole entry, looked up): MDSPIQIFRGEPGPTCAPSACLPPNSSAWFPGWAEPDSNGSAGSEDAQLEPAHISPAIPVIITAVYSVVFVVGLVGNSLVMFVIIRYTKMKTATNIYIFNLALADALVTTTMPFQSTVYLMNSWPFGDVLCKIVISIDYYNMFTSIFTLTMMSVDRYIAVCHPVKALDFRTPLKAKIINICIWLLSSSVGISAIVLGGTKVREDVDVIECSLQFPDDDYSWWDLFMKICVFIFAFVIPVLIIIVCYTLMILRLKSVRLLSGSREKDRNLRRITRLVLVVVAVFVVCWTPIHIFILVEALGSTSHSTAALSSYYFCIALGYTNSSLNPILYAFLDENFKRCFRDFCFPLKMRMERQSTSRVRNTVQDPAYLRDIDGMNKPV
T3 sequence (P35372 whole entry): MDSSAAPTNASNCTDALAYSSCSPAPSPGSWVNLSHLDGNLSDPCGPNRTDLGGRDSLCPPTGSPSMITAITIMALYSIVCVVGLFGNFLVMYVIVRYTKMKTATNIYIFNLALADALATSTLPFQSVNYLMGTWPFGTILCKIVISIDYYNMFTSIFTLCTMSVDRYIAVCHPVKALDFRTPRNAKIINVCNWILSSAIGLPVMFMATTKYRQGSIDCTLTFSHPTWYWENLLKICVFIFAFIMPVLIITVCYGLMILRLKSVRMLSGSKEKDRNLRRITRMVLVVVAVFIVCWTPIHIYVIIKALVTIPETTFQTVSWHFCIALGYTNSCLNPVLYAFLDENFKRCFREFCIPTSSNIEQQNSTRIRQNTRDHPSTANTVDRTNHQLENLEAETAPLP
Chain of Opioid receptors; mu & kappa (Homo sapiens) (P35372 whole entry, looked up): as the sequence (P35372 whole entry) above
Chain of Opioid receptors; mu & kappa (Homo sapiens) (P41145 whole entry, looked up): as the sequence (P41145 whole entry, looked up) above
T2 sequence (P41145 whole entry): as the sequence (P41145 whole entry, looked up) above

With `Nc1nc2c(s1)C[C@H]1[C@H]3Cc4ccc(O)cc4[C@@]1(CCN3CC1CC1)C2`, the results for the inhibitory constant (Ki) in [1] and in [2] were 0.23 nM and 0.07 nM, respectively. In addition, the EC50 amounted to 0.34 nM in [3] and 0.17 nM in experiment [5]. Besides, the Emax in experiment [3] worked out at 37%; in [5], 49%. In addition, the result in experiment [4] and in [6] was inactive.
As to `Oc1ccc2c(c1)[C@]13CCN(CC4CCC4)[C@H](C2)[C@@H]1Cc1c([nH]c2ccccc12)C3`, the values for the Ki (at Mu-type opioid receptor [7]; in [1]; in experiment [2]) were 3.9 nM, 0.17 nM and 1 nM, respectively. In addition, the Ratio Ki was determined as 4 in experiment [8] and 0.2 in [9]. Further, the EC50 at Mu-type opioid receptor [10] was 110 nM; in [3] it was 190 nM; in experiment [5], 0.8 nM. Besides, the Emax on Mu-type opioid receptor [10] stood at 68%; in [3] it was 87%; in experiment [5], 37%. In addition, the Imax at Mu-type opioid receptor [11] came out at 23%; in experiment [6], 55%. Besides, the outcome in experiment [4] was inactive. Moreover, in [6], the 50% inhibitory concentration (IC50) was determined as 0.6 nM.
On to `CN1CC[C@]23Cc4[nH]c5ccccc5c4C[C@H]2[C@H]1Cc1ccc(O)cc13`, for which the results for the Ki (at Mu-type opioid receptor [7]; in [1]; in experiment [2]) were 22 nM, 0.35 nM and 14 nM, respectively. The Ratio Ki was 1.6 in experiment [8] and 0.03 in experiment [9]. Also, in experiment [5], the EC50 stood at 0.47 nM. The maximum response (Emax) in experiment [5] was 23%. In [6], the IC50 was 1.5 nM. Further, in experiment [6], the Imax is 45%.
In the case of `COc1ccc2c(c1)[C@]13CCN(C)[C@H](C2)[C@@H]1Cc1c([nH]c2ccccc12)C3`, the inhibitory constant (Ki) amounted to 340 nM at Mu-type opioid receptor [7], 35 nM in [1] and 390 nM in experiment [2]. For the same compound, the Ratio Ki in [8] is 0.9; in experiment [9], 0.1.
Turning to `Oc1ccc2c(c1)[C@]13CCN(CC4CC4)[C@H](C2)[C@@H]1Cc1c([nH]c2ccccc12)C3`, the Ki at Mu-type opioid receptor [7] amounted to 1.1 nM; in experiment [1], 0.19 nM; in [2] it was 0.64 nM. For the same compound, the Ratio Ki in experiment [8] was 2; in experiment [9], 0.3. The EC50 came out at 92 nM at Mu-type opioid receptor [10], 61 nM in [3] and 0.16 nM in experiment [5]. In addition, the Emax on Mu-type opioid receptor [10] worked out at 47%; in experiment [3], 67%; in experiment [5], 22%. Also, the IC50 came to 12 nM at Mu-type opioid receptor [11], 17 nM in [4] and 1.2 nM in [6]. Moreover, the results for the Imax (at Mu-type opioid receptor [11]; in [4]; in [6]) were 84%, 49% and 73%, respectively.
For `CN1CC[C@]23Cc4nc(N)sc4C[C@H]2[C@H]1Cc1ccc(O)cc13`, the values for the Ki (on Mu-type opioid receptor [7]; in [1]; in experiment [2]) were 0.49 nM, 4.2 nM and 2.2 nM, respectively. Further, the Ratio Ki in experiment [8] was found to be 0.2; in experiment [9], 2. The EC50 on Mu-type opioid receptor [10] is 140 nM; in experiment [3] it was 21 nM; in experiment [5], 8.4 nM. Further, the values for the Emax (on Mu-type opioid receptor [10]; in experiment [3]; in [5]) were 42%, 44% and 67%, respectively. Further, the Imax at Mu-type opioid receptor [11] was 45%. The result in experiment [4] and in [6] was inactive.
On to `COc1ccc2c(c1)[C@]13CCN(CC4CCC4)[C@H](C2)[C@@H]1Cc1c([nH]c2ccccc12)C3`, for which the Ki came to 330 nM on Mu-type opioid receptor [7], 8.7 nM in experiment [1] and 89 nM in experiment [2]. For the same compound, the Ratio Ki in experiment [8] worked out at 4; in experiment [9], 0.1. Besides, in [5], the EC50 was 23 nM. The maximal effect (Emax) in experiment [5] was 54%. In [6], the outcome was inactive.
Take `COc1ccc2c(c1)[C@]13CCN(CC4CC4)[C@H](C2)[C@@H]1Cc1c([nH]c2ccccc12)C3`: the results for the Ki (at Mu-type opioid receptor [7]; in experiment [1]; in experiment [2]) were 5.9 nM, 1.5 nM and 1.4 nM, respectively. For the same compound, the Ratio Ki in [8] is 4; in experiment [9] it was 1. Besides, the figures for the EC50 (on Mu-type opioid receptor [10]; in [3]; in experiment [5]) were 1.7 nM, 24 nM and 1.5 nM, respectively. Besides, the values for the Emax (at Mu-type opioid receptor [10]; in experiment [3]; in experiment [5]) were 72%, 68% and 56%, respectively. In addition, the IC50 on Mu-type opioid receptor [11] is 440 nM. On Mu-type opioid receptor [11], the Imax is 43%. The result in experiment [4] and in experiment [6] was inactive.
As for `Nc1nc2c(s1)C[C@H]1[C@H]3Cc4ccc(O)cc4[C@@]1(CCN3CC1CCC1)C2`, the Ki was 0.37 nM at Mu-type opioid receptor [7], 1.1 nM in experiment [1] and 0.14 nM in [2]. The Ratio Ki amounted to 3 in experiment [8] and 8 in [9]. Besides, the EC50 amounted to 2.6 nM at Mu-type opioid receptor [10], 2.6 nM in experiment [3] and 2.5 nM in experiment [5]. Moreover, the Emax stood at 33% at Mu-type opioid receptor [10], 40% in experiment [3] and 51% in experiment [5]. The IC50 came to 26 nM at Mu-type opioid receptor [11] and 93 nM in experiment [4]. The Imax on Mu-type opioid receptor [11] came to 68%; in experiment [4], 44%. Also, the result in experiment [6] was inactive.
